Blank lines part the entries; values can stand above or below the compound they belong to.
Key:
Hepatocyte [1] = experiment: Drug level in mouse primary hepatocyte supernatant treated with JNJ-54257099 at 2 to 62.5 uM after 4 to 24 hrs using radiolabeled compound by HPLC analysis; format: ADME, cell-based; settings: hepatocytes
Method in brief: (§1)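 Study A: primary cultured hepatocytes (mouse, rat, dog, human) incubated with 2 or 62.5 µM 5'-[3H]-labelled prodrug for 4 and 24 h. Cell lysates were analysed for triphosphate. Supernatants were protein-precipitated and profiled by HPLC with radioactivity detection. Cyclic monophosphate was also assessed by LC/MS/MS.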

Hepatocyte [2] = experiment: Drug level in rat primary hepatocyte supernatant treated with JNJ-54257099 at 2 to 62.5 uM after 4 to 24 hrs using radiolabeled compound by HPLC analysis; format: ADME, cell-based; settings: hepatocytes; method in brief: as §1
[3] = Drug level in dog primary hepatocyte supernatant treated with JNJ-54257099 at 2 to 62.5 uM after 4 to 24 hrs using radiolabeled compound by HPLC analysis; format: ADME, cell-based, Canis lupus familiaris; settings: hepatocytes; method in brief: as §1
Hepatocyte [4] = experiment: Drug level in human primary hepatocyte supernatant treated with JNJ-54257099 at 2 to 62.5 uM after 4 to 24 hrs using radiolabeled compound by HPLC analysis; format: ADME, cell-based; settings: hepatocytes; method in brief: as §1
[5] = Drug level in dog primary hepatocytes treated with JNJ-54257099 at 2 to 62.5 uM after 4 hrs using radiolabeled compound by LC-MS/MS analysis; format: ADME, cell-based, Canis lupus familiaris, Hepatocyte; method in brief: as §1
Hepatocyte [6] = experiment: Drug level in human hepatocytes treated with JNJ-54257099 in presence of CYP2C8 and CYP2C9 inhibitor montelukast by LC-MS/MS analysis; format: ADME, cell-based
Hepatocyte [7] = experiment: Drug level in rat primary hepatocytes treated with JNJ-54257099 at 2 to 62.5 uM after 24 hrs using radiolabeled compound by LC-MS/MS analysis; format: ADME, cell-based; method in brief: as §1
Hepatocyte [8] = experiment: Drug level in human hepatocytes treated with JNJ-54257099 in presence of PDE4 inhibitor rolipram by LC-MS/MS analysis; format: ADME, cell-based
Hepatocyte [9] = experiment: Drug level in human hepatocytes treated with JNJ-54257099 in presence of pan-PDE inhibitor ibudilast by LC-MS/MS analysis; format: ADME, cell-based
Hepatocyte [10] = experiment: Prodrug conversion in mouse cryopreserved hepatocytes assessed as 2'-deoxy-2'-spirooxetane uridine triphosphate level per million cells at 10 uM after 8 hrs by LC-MS/MS analysis; format: ADME, cell-based
Method in brief: (§2)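 Plated cryopreserved hepatocytes (study B) incubated with 10 µM unlabeled prodrug for 2, 8 or 24 h. Triphosphate measured in cell lysates and expressed as pmol/million hepatocytes. Quantification limit 2 ng/10^6 cells.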

[11] = Prodrug conversion in dog cryopreserved hepatocytes assessed as 2'-deoxy-2'-spirooxetane uridine triphosphate level per million cells at 10 uM after 8 hrs by LC-MS/MS analysis; format: ADME, cell-based, Canis lupus familiaris, Hepatocyte; method in brief: as §2
Hepatocyte [12] = experiment: Prodrug conversion in rat cryopreserved hepatocytes assessed as 2'-deoxy-2'-spirooxetane uridine triphosphate level per million cells at 10 uM after 24 hrs by LC-MS/MS analysis; format: ADME, cell-based; method in brief: as §2
Hepatocyte [13] = experiment: Prodrug conversion in human cryopreserved hepatocytes assessed as 2'-deoxy-2'-spirooxetane uridine triphosphate level per million cells at 10 uM after 24 hrs by LC-MS/MS analysis; format: ADME, cell-based; method in brief: as §2
Hepatocyte [14] = experiment: Prodrug conversion in human cryopreserved hepatocytes assessed as 2'-deoxy-2'-spirooxetane uridine triphosphate level per million cells at 10 uM after 2 hrs by LC-MS/MS analysis; format: ADME, cell-based; method in brief: as §2
Hepatocyte [15] = experiment: Prodrug conversion in rat cryopreserved hepatocytes assessed as 2'-deoxy-2'-spirooxetane uridine triphosphate level per million cells at 10 uM after 2 hrs by LC-MS/MS analysis; format: ADME, cell-based; method in brief: as §2
Hepatocyte [16] = experiment: Prodrug conversion in mouse cryopreserved hepatocytes assessed as 2'-deoxy-2'-spirooxetane uridine triphosphate level per million cells at 10 uM after 24 hrs by LC-MS/MS analysis; format: ADME, cell-based; method in brief: as §2
[17] = Cytotoxicity against human HuH7-CMV-Luc cells assessed as reduction in cell proliferation after 3 days by 5-bromo-2'-deoxyuridine incorporation assay; format: cell-based, Huh-7
Method in brief: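 Huh7 cells at 1,500 cells/well, five serial compound dilutions in triplicate, 3 days of incubation. Proliferation was quantified as BrdU incorporation into DNA by ELISA.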

Hepatocyte [18] = experiment: Prodrug conversion in mouse cryopreserved hepatocytes assessed as 2'-deoxy-2'-spirooxetane uridine triphosphate level per million cells at 10 uM after 2 hrs by LC-MS/MS analysis; format: ADME, cell-based; method in brief: as §2
[19] = Prodrug conversion in dog cryopreserved hepatocytes assessed as 2'-deoxy-2'-spirooxetane uridine triphosphate level per million cells at 10 uM after 2 hrs by LC-MS/MS analysis; format: ADME, cell-based, Canis lupus familiaris, Hepatocyte; method in brief: as §2
Hepatocyte [20] = experiment: Prodrug conversion in rat cryopreserved hepatocytes assessed as 2'-deoxy-2'-spirooxetane uridine triphosphate level per million cells at 10 uM after 8 hrs by LC-MS/MS analysis; format: ADME, cell-based; method in brief: as §2
Hepatocyte [21] = experiment: Prodrug conversion in human cryopreserved hepatocytes assessed as 2'-deoxy-2'-spirooxetane uridine triphosphate level per million cells at 10 uM after 8 hrs by LC-MS/MS analysis; format: ADME, cell-based; method in brief: as §2
[22] = Prodrug conversion in dog cryopreserved hepatocytes assessed as 2'-deoxy-2'-spirooxetane uridine triphosphate level per million cells at 10 uM after 24 hrs by LC-MS/MS analysis; format: ADME, cell-based, Canis lupus familiaris, Hepatocyte; method in brief: as §2
Hepatitis C virus [23] = experiment: Antiviral activity against HCV genotype 3a infected in homozygous cDNA-uPA chimeric SCID mouse bearing humanized hepatocytes assessed as reduction in HCV RNA level in serum administered through oral gavage once daily for 7 days by RT-PCR method; format: functional, organism-based; settings: Hepacivirus hominis, Hepatocyte
Method in brief: (§3)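 Male chimeric SCID cDNA-uPA+/+ mice with human hepatocyte liver (≥70% replacement by blood human albumin) and serum HCV RNA >1.0×10^6 copies/mL the week before dosing. Oral gavage for 7 days in 20% HP-β-CD, 50-200 mg/kg QD or BID. Serum sampled pre-dose on days 1, 2, 3, 5 and 7. Real-time PCR; mean change in log10 copies/mL, day 7 vs day 1 pre-dose.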

Hepatitis C virus [24] = experiment: Antiviral activity against HCV genotype 1a infected in homozygous cDNA-uPA chimeric SCID mouse bearing humanized hepatocytes assessed as change in HCV RNA level in serum at 100 mg/kg, po qd administered through gavage for 7 days by RT-PCR method; format: functional, Hepacivirus hominis, subtype 1a, Hepatocyte; method in brief: as §3
Hepatitis C virus [25] = experiment: Antiviral activity against HCV genotype 3a infected in homozygous cDNA-uPA chimeric SCID mouse bearing humanized hepatocytes assessed as change in HCV RNA level in serum at 100 mg/kg, po qd administered through gavage for 7 days by RT-PCR method; format: functional, Hepacivirus hominis, Hepatocyte; method in brief: as §3
Hepatitis C virus [26] = experiment: Antiviral activity against HCV genotype 3a infected in homozygous cDNA-uPA chimeric SCID mouse bearing humanized hepatocytes assessed as reduction in HCV RNA level in serum administered through oral gavage twice daily daily for 7 days by RT-PCR method; format: functional, organism-based; settings: Hepacivirus hominis, Hepatocyte; method in brief: as §3
[27] = target: RNA-directed RNA polymerase (Hepacivirus hominis, UniProt O39930); experiment: Inhibition of HCV RNA polymerase
Cytochrome P450 3A4 = Cytochrome P450 3A4 (Homo sapiens, UniProt P08684); experiment: Drug metabolism in baculovirus infected insect cell microsomes expressing human CYP3A4 assessed as CYP3A4-mediated intrinsic clearance per pmol CYP3A4 at 22.7 uM; format: ADME; settings: recombinant enzyme
Method in brief: (§4)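 Incubation at 22.7 µM with human CYP3A4 supersomes. Intrinsic clearance (µL/min.pmol P450) and half-life (min) were determined.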

Hepatitis C virus [28] = experiment: Antiviral activity against HCV genotype 1b infected in human HuH7 cells assessed as inhibition of viral replication after 3 days by luciferase reporter gene assay; format: functional, organism-based, Hepacivirus hominis; settings: Huh-7, 72 h
Method in brief: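 HCV 1b subgenomic luciferase replicon (Huh7-luc, clone ET, adaptive mutations E1202G, T1280I, K1846T). 2,500 cells were incubated with compound over a 9-point, 1/4 dilution series for 3 days. Replication was read as luciferase activity.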

CYP3A4 = CYP3A4 (Homo sapiens, UniProt P08684); experiment: Drug metabolism in baculovirus infected insect cell microsomes expressing human CYP3A4 assessed as CYP3A4-mediated half life at 22.7 uM; format: ADME; method in brief: as §4
Sequence of CYP3A4 (P08684 whole entry): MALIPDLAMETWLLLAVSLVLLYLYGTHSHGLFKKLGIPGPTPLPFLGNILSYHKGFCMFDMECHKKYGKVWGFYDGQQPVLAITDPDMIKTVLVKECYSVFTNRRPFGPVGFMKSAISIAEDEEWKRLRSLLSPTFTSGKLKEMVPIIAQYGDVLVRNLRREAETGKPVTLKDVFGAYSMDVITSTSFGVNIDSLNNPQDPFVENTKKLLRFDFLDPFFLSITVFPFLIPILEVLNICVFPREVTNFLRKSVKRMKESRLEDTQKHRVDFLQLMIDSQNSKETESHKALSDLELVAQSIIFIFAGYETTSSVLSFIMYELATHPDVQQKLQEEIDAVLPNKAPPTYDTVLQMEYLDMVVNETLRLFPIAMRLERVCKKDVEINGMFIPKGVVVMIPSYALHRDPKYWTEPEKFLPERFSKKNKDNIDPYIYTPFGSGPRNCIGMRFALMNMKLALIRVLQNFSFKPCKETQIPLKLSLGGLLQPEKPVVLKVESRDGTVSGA

Sequence of RNA-directed RNA polymerase (O39930 whole entry): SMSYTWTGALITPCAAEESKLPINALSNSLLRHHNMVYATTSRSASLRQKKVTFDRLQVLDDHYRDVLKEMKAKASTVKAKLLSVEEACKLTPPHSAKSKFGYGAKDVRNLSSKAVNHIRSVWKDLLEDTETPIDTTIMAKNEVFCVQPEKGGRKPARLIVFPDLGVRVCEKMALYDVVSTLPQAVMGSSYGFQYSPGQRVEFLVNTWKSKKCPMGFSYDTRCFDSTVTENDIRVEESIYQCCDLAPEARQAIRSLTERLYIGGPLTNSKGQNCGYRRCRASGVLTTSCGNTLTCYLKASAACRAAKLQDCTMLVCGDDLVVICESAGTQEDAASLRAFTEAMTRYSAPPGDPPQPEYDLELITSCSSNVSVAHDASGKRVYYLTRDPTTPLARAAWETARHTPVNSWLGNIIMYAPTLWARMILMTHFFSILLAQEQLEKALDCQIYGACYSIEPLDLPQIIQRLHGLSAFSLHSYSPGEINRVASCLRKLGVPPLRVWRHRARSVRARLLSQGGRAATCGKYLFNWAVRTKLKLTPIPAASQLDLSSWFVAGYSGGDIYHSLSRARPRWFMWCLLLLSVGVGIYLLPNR
Sequence of Cytochrome P450 3A4 (P08684 whole entry): as the sequence (P08684 whole entry) above

Drug metabolism (Hepatocyte [1]): metabolite_detected
Drug metabolism (Hepatocyte [2]): metabolite_detected
Drug metabolism [3]: metabolite_detected
Drug metabolism (Hepatocyte [4]): metabolite_detected
Compound: O=c1ccn([C@@H]2O[C@H](CO)[C@@H](O)[C@]23CCO3)c(=O)[nH]1

Drug metabolism [5]: metabolite_detected
Drug metabolism (Hepatocyte [6]): metabolite_detected
Drug metabolism (Hepatocyte [7]): metabolite_detected
Drug metabolism (Hepatocyte [8]): metabolite_detected
Drug metabolism (Hepatocyte [9]): metabolite_detected
Compound: O=c1ccn([C@@H]2O[C@H](COP(=O)(O)O)[C@@H](O)[C@]23CCO3)c(=O)[nH]1

IC50 [27]: 1000 nM
Ki [27]: 130 nM
Compound: O=c1ccn([C@@H]2O[C@H](COP(=O)(O)OP(=O)(O)OP(=O)(O)O)[C@@H](O)[C@]23CCO3)c(=O)[nH]1

Continued, compound first:

Compound: CCCCOC(=O)[C@H](C)NP(=O)(OC[C@H]1O[C@@H](n2ccc(=O)[nH]c2=O)[C@@]2(CCO2)[C@@H]1O)Oc1ccccc1 (stereo partly drawn)
Drug metabolism (Hepatocyte [10]): 0.066 pmol
Drug metabolism [11]: 0.021 pmol
Drug metabolism (Hepatocyte [12]): 0.013 pmol
Drug metabolism (Hepatocyte [13]): 0.173 pmol
Drug metabolism (Hepatocyte [14]): 0.044 pmol
Drug metabolism (Hepatocyte [15]): 0.025 pmol
Drug metabolism (Hepatocyte [16]): 0.023 pmol
CC50 at 72 h [17]: > 100000 nM
Drug metabolism (Hepatocyte [18]): 0.028 pmol
Drug metabolism [19]: 0.01 pmol
Drug metabolism (Hepatocyte [20]): 0.058 pmol
Drug metabolism (Hepatocyte [21]): 0.257 pmol
Drug metabolism [22]: 0.007 pmol

Compound: O=c1ccn([C@@H]2O[C@@H]3COP(=O)(O)O[C@H]3[C@]23CCO3)c(=O)[nH]1
Drug metabolism (Hepatocyte [1]): metabolite_detected
Drug metabolism [5]: metabolite_detected
Drug metabolism (Hepatocyte [7]): metabolite_detected
Drug metabolism (Hepatocyte [2]): metabolite_detected
Drug metabolism [3]: metabolite_detected
Drug metabolism (Hepatocyte [4]): metabolite_detected

Compound: CC(C)OC(=O)[C@H](C)N[P@](=O)(OC[C@H]1O[C@@H](n2ccc(=O)[nH]c2=O)[C@](C)(F)[C@@H]1O)Oc1ccccc1 [SOFOSBUVIR]
Activity (Hepatitis C virus [23]): Dose-dependent effect
Activity (Hepatitis C virus [24]): -2.14
Activity (Hepatitis C virus [25]): -0.97
Activity (Hepatitis C virus [26]): Dose-dependent effect

Compound: CCOc1nc(N)nc2c1ncn2[C@@H]1O[C@@H]2CO[P@](=O)(OC(C)C)O[C@H]2[C@@]1(C)F
CL (Cytochrome P450 3A4): 0.1 µL/min
EC50 (Hepatitis C virus [28]): 300 nM
CC50 at 72 h [17]: > 100000 nM
half-life at 22.7 µM (CYP3A4): 1.27 h

From ChEMBL document CHEMBL3826882, “Discovery of 1-((2R,4aR,6R,7R,7aR)-2-Isopropoxy-2-oxidodihydro-4H,6H-spiro[furo[3,2-d][1,3,2]dioxaphosphinine-7,2'-oxetan]-6-yl)pyrimidine-2,4(1H,3H)-dione (JNJ-54257099), a 3'-5'-Cyclic Phosphate Ester Prodrug of 2'-Deoxy-2'-Spirooxetane Uridine Triphosphate Useful for HCV Inhibition” (J Med Chem, 2016)
